Test system: Fibroblast
Test: Multiplex assay against human fibroblast
Assay type: toxicity, cell-based
How it was run: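 Hoechst33342, BioTracker Green Microtubule Cytoskeleton Dye, MitoTracker Red and Annexin V Alexa Fluor 680 were added to live cells at seeding, and imaging on a CQ1 microscope at 37°C and 5% CO2 followed compound addition. Gating by CellPathfinder machine learning separated cells into Hoechst high-intensity objects or normal cells, then normal cells into healthy, pyknosed or fragmented nuclei, then pyknosed cells into mitotic or apoptotic. Per cents of healthy-nucleus cells are reported for the tubulin, mitochondrial-mass and membrane-permeability phenotypes.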

[1] = 12 h, 1 µM, compound concentration 1 uM, replicate 1
[2] = 12 h, 1 µM, compound concentration 1 uM, replicate 2
[3] = 12 h, 10 µM, compound concentration 10 uM, replicate 1
[4] = 12 h, 10 µM, compound concentration 10 uM, replicate 2
[5] = 24 h, 1 µM, compound concentration 1 uM, replicate 1
[6] = 24 h, 1 µM, compound concentration 1 uM, replicate 2
[7] = 24 h, 10 µM, compound concentration 10 uM, replicate 1
[8] = 24 h, 10 µM, compound concentration 10 uM, replicate 2
[9] = 48 h, 1 µM, compound concentration 1 uM, replicate 1
[10] = 48 h, 1 µM, compound concentration 1 uM, replicate 2
[11] = 48 h, 10 µM, compound concentration 10 uM, replicate 1
[12] = 48 h, 10 µM, compound concentration 10 uM, replicate 2

SMILES: Cc1nc(-c2ccc(-c3ccc(C(=O)N4CCc5cc6c(cc54)C4(CCN(C)CC4)CO6)cc3)c(C)c2)no1 [SB-224289]
- Population Apoptotic (%) [1]: 66%
- Population Fragmented Nuclei (%) [1]: 35%
- Population Healthy Nuclei (%) [1]: 33%
- Population Hoechst High Intensity Objects (%) [1]: 7%
- Population Membrane Permeable-Phenotype (%) [1]: 18%
- Population Mitochondria Different-Phenotype (%) [1]: 25%
- Population Mitotic Cells (%) [1]: 33%
- Population Normal (%) [1]: 92%
- Population Pyknosed Nuclei (%) [1]: 31%
- Population Tubulin-Different-Phenotype (%) [1]: 75%
- Total Cell Count [1]: 188
- Population Apoptotic (%) [2]: 28%
- Population Fragmented Nuclei (%) [2]: 4%
- Population Healthy Nuclei (%) [2]: 81%
- Population Hoechst High Intensity Objects (%) [2]: 12%
- Population Membrane Permeable-Phenotype (%) [2]: 10%
- Population Mitochondria Different-Phenotype (%) [2]: 42%
- Population Mitotic Cells (%) [2]: 71%
- Population Normal (%) [2]: 87%
- Population Pyknosed Nuclei (%) [2]: 14%
- Population Tubulin-Different-Phenotype (%) [2]: 37%
- Total Cell Count [2]: 65
- Population Apoptotic (%) [3]: 71%
- Population Fragmented Nuclei (%) [3]: 34%
- Population Healthy Nuclei (%) [3]: 40%
- Population Hoechst High Intensity Objects (%) [3]: 15%
- Population Membrane Permeable-Phenotype (%) [3]: 5%
- Population Mitochondria Different-Phenotype (%) [3]: 62%
- Population Mitotic Cells (%) [3]: 28%
- Population Normal (%) [3]: 84%
- Population Pyknosed Nuclei (%) [3]: 24%
- Population Tubulin-Different-Phenotype (%) [3]: 89%
- Total Cell Count [3]: 213
- Population Apoptotic (%) [4]: 63%
- Population Fragmented Nuclei (%) [4]: 7%
- Population Healthy Nuclei (%) [4]: 77%
- Population Hoechst High Intensity Objects (%) [4]: 11%
- Population Membrane Permeable-Phenotype (%) [4]: 54%
- Population Mitochondria Different-Phenotype (%) [4]: 100%
- Population Mitotic Cells (%) [4]: 36%
- Population Normal (%) [4]: 88%
- Population Pyknosed Nuclei (%) [4]: 15%
- Population Tubulin-Different-Phenotype (%) [4]: 100%
- Total Cell Count [4]: 56
- Population Apoptotic (%) [5]: 65%
- Population Fragmented Nuclei (%) [5]: 32%
- Population Healthy Nuclei (%) [5]: 41%
- Population Hoechst High Intensity Objects (%) [5]: 14%
- Population Membrane Permeable-Phenotype (%) [5]: 20%
- Population Mitochondria Different-Phenotype (%) [5]: 27%
- Population Mitotic Cells (%) [5]: 34%
- Population Normal (%) [5]: 85%
- Population Pyknosed Nuclei (%) [5]: 25%
- Population Tubulin-Different-Phenotype (%) [5]: 79%
- Total Cell Count [5]: 202
- Population Apoptotic (%) [6]: 0%
- Population Fragmented Nuclei (%) [6]: 15%
- Population Healthy Nuclei (%) [6]: 77%
- Population Hoechst High Intensity Objects (%) [6]: 9%
- Population Membrane Permeable-Phenotype (%) [6]: 6%
- Population Mitochondria Different-Phenotype (%) [6]: 38%
- Population Mitotic Cells (%) [6]: 100%
- Population Normal (%) [6]: 90%
- Population Pyknosed Nuclei (%) [6]: 7%
- Population Tubulin-Different-Phenotype (%) [6]: 22%
- Total Cell Count [6]: 73
- Population Apoptotic (%) [7]: 78%
- Population Fragmented Nuclei (%) [7]: 35%
- Population Healthy Nuclei (%) [7]: 25%
- Population Hoechst High Intensity Objects (%) [7]: 17%
- Population Membrane Permeable-Phenotype (%) [7]: 2%
- Population Mitochondria Different-Phenotype (%) [7]: 61%
- Population Mitotic Cells (%) [7]: 21%
- Population Normal (%) [7]: 82%
- Population Pyknosed Nuclei (%) [7]: 38%
- Population Tubulin-Different-Phenotype (%) [7]: 66%
- Total Cell Count [7]: 186
- Population Apoptotic (%) [8]: 76%
- Population Fragmented Nuclei (%) [8]: 16%
- Population Healthy Nuclei (%) [8]: 56%
- Population Hoechst High Intensity Objects (%) [8]: 11%
- Population Membrane Permeable-Phenotype (%) [8]: 86%
- Population Mitochondria Different-Phenotype (%) [8]: 100%
- Population Mitotic Cells (%) [8]: 23%
- Population Normal (%) [8]: 88%
- Population Pyknosed Nuclei (%) [8]: 26%
- Population Tubulin-Different-Phenotype (%) [8]: 100%
- Total Cell Count [8]: 63
- Population Apoptotic (%) [9]: 68%
- Population Fragmented Nuclei (%) [9]: 44%
- Population Healthy Nuclei (%) [9]: 46%
- Population Hoechst High Intensity Objects (%) [9]: 21%
- Population Membrane Permeable-Phenotype (%) [9]: 8%
- Population Mitochondria Different-Phenotype (%) [9]: 6%
- Population Mitotic Cells (%) [9]: 31%
- Population Normal (%) [9]: 78%
- Population Pyknosed Nuclei (%) [9]: 8%
- Population Tubulin-Different-Phenotype (%) [9]: 50%
- Total Cell Count [9]: 277
- Population Apoptotic (%) [10]: 0%
- Population Fragmented Nuclei (%) [10]: 48%
- Population Healthy Nuclei (%) [10]: 50%
- Population Hoechst High Intensity Objects (%) [10]: 27%
- Population Membrane Permeable-Phenotype (%) [10]: 12%
- Population Mitochondria Different-Phenotype (%) [10]: 3%
- Population Mitotic Cells (%) [10]: 100%
- Population Normal (%) [10]: 72%
- Population Pyknosed Nuclei (%) [10]: 0%
- Population Tubulin-Different-Phenotype (%) [10]: 56%
- Total Cell Count [10]: 169
- Population Apoptotic (%) [11]: 90%
- Population Fragmented Nuclei (%) [11]: 46%
- Population Healthy Nuclei (%) [11]: 21%
- Population Hoechst High Intensity Objects (%) [11]: 33%
- Population Membrane Permeable-Phenotype (%) [11]: 30%
- Population Mitochondria Different-Phenotype (%) [11]: 50%
- Population Mitotic Cells (%) [11]: 10%
- Population Normal (%) [11]: 66%
- Population Pyknosed Nuclei (%) [11]: 31%
- Population Tubulin-Different-Phenotype (%) [11]: 85%
- Total Cell Count [11]: 142
- Population Apoptotic (%) [12]: 100%
- Population Fragmented Nuclei (%) [12]: 47%
- Population Healthy Nuclei (%) [12]: 15%
- Population Hoechst High Intensity Objects (%) [12]: 29%
- Population Membrane Permeable-Phenotype (%) [12]: 14%
- Population Mitochondria Different-Phenotype (%) [12]: 85%
- Population Mitotic Cells (%) [12]: 0%
- Population Normal (%) [12]: 70%
- Population Pyknosed Nuclei (%) [12]: 36%
- Population Tubulin-Different-Phenotype (%) [12]: 71%
- Total Cell Count [12]: 127

From ChEMBL document CHEMBL4689842, “EUbOPEN Chemogenomics Library wave 1” (2021)
